What all share (assay type): functional, cell-based
One test relates to Jurkat. Kind of test: Cytotoxicity against human Jurkat cells after 48 hrs by Cell titer Glo assay. The method in brief:
(§1)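 Cells grown in medium with 10% FBS and penicillin-streptomycin: DMEM for HeLa, MDA-MB231 and PC-3, RPMI for Jurkat. Compounds were taken from 20 mM DMSO stocks and serially diluted in medium at 37 °C. Cells were exposed for 48 h. Viability was read as ATP luminescence and normalized to untreated control (% viability). IC50 came from dose-response curve fits; each was run three times and given as mean ± SD.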

The test system of the next test is MDA-MB-231. In words: Cytotoxicity against human MDA-MB-231 cells after 48 hrs by Cell titer Glo assay. Conditions: MDA-MB-231, 48 h. The method in brief: as §1
Background: Cellular ATP, detected with luciferase, serves as a proxy for viable cell number.

A further test deals with HeLa. In words: Cytotoxicity against human HeLa cells after 48 hrs by Cell titer Glo assay. The method in brief: as §1
The next test deals with PC-3. In words: Cytotoxicity against human PC3 cells after 48 hrs by Cell titer Glo assay. Conditions: PC-3, 48 h. In short, it runs like this: as §1

SMILES strings stand for the structures.

In the case of `CCCCCCCCCCCO[C@H]1[C@@H](O)[C@@H](CO)O[C@@H](OCCCCCCCCCCCC[C@@H](O)CC2=C[C@H](C)OC2=O)[C@@H]1O`, the IC50 stood at 78.2 µM in the test on Jurkat, 73.5 µM in the test on MDA-MB-231 and 50.3 µM with HeLa.

With `CCCCCCCCCCCOC[C@H]1O[C@H](OCCCCCCCCCCCC[C@@H](O)CC2=C[C@H](C)OC2=O)C[C@@H](O)[C@@H]1O`, the IC50 in the test on Jurkat stood at 13.3 µM; in the test on MDA-MB-231, 16.8 µM; with PC-3 it was 44 µM; in the test with HeLa it was 16.3 µM.

`CCCCCCCCCCCOC[C@@H]1CC[C@H](O)[C@@H](OCCCCCCCCCCCC[C@@H](O)CC2=C[C@H](C)OC2=O)O1`: the half-maximal inhibitory concentration (IC50) in the test with Jurkat turned out to be 10.7 µM; in the test on MDA-MB-231, 21.8 µM; with PC-3 it was 28.7 µM; with HeLa, 13.9 µM.

Turning to `CCCCCCCCCCCOC[C@@H]1C[C@H](O)[C@H](O)[C@@H](OCCCCCCCCCCCC[C@@H](O)CC2=C[C@H](C)OC2=O)O1`, the IC50 is 19.7 µM in the test with Jurkat, 36.7 µM with MDA-MB-231, 52.8 µM with PC-3 and 23.3 µM in the test on HeLa.

Consider `CCCCCCCCCCCOC[C@H]1O[C@H](OCCCCCCCCCCCC[C@@H](O)CC2=C[C@H](C)OC2=O)[C@@H](O)[C@@H](O)[C@@H]1O`, for which the IC50 stood at 10.1 µM in the test on Jurkat, 21.2 µM with MDA-MB-231, 32.6 µM in the test on PC-3 and 15.2 µM with HeLa.

As to `CCCCCCCCCCCC[C@@H](O)[C@H]1CC[C@H]([C@H](O)CCCCC[C@@H](O)CCCCCCC2=C[C@H](C)OC2=O)O1`, the IC50 worked out at 17.8 µM in the test on Jurkat, 34.2 µM in the test with MDA-MB-231, 43.1 µM with PC-3 and 21 µM in the test with HeLa.

Broadly, the IC50 is the concentration that gives 50% inhibition. Read a low IC50 as inhibition by little substance.

Values taken from ChEMBL document CHEMBL2440044, “Synthesis and anti-tumor activity of carbohydrate analogues of the tetrahydrofuran containing acetogenins” (Bioorg Med Chem, 2013).
